High-throughput results: PubChem, several laboratories
Only some compounds are listed: those with a hit (about 1.9% of all), similar ones and a draw of the others.
p47phox inh – p47phox (human) inhibition; hit rate 0.53% among 220,000; AID 1274; p47phox/p22phox peptide binding, fluorescence polarization, 2 h; inhibition, % at 24.7 µM;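 active = inhibition above about 30%, limit read from the data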;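 note: 0% = p47phox with labelled peptide and 100% = labelled peptide alone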
Target sequence (P14598 whole entry, looked up): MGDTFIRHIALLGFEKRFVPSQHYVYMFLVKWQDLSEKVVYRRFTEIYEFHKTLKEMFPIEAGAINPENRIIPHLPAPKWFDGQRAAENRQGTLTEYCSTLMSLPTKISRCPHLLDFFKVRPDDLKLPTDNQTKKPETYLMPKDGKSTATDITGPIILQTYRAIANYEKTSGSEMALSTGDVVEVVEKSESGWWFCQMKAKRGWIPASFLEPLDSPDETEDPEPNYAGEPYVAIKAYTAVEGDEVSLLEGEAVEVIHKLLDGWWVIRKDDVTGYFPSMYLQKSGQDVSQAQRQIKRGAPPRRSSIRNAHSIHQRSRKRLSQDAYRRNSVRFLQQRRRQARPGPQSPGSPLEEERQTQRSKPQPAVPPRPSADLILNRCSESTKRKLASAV
Dynein transport – blocks dynein driven cargo transport along microtubules; z-score, hits read low; 3617.4 mouse cells, GR-EGFP nuclear translocation imaging; test concentration mostly 20 µM; stimulated with dexamethasone, 1 µM; active compounds read low; hit rate 0.47% among 220,000;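 active = plate z-score of nuclear minus cytoplasmic receptor signal below a set negative limit, without overly bright fluorescence or cell loss, cut at about -3.5 in these data, passing the limit was not always enough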;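 note: z-score of nuclear minus cytoplasmic ring GR-EGFP intensity difference per well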
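Buffer or medium: tet-free, stripped-serum medium; Also added: dexamethasone, 1.0 µM final; Technique: high-content fluorescence imaging after fixation; Times: 48 h induction, 1 h compound, 30 min dex at 37 °C; Read-out: per-cell GR-EGFP intensity, nucleus versus surrounding cytoplasmic ring, well-averaged.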
RAM network inh – inhibitors of the yeast RAM network. inhibition, % at 50 µM. S. cerevisiae dse1pr::URA3 reporter, 5-FOA growth OD615, 2 d; analog-sensitive cbk1-as2 kinase mutant strain. hit rate 1.8% among 190,000;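 active = inhibition above a set limit, 3 SD over mean compound inhibition, cut at about 8.4% in these data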;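 note: 0% = DMSO-only wells with no growth and 100% = 10 µM 1-NA-PP1 full growth; inhibition rescues growth on 5-FOA so higher OD means more RAM inhibition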
pCIP destab – lowers stability of the mouse p/CIP coactivator protein; F442A p/CIP-EGFP cells, EGFP fluorescence, 16 h; decrease of EGFP signal, % at 10 µM; hit rate 0.01% among 290,000; AID 1984;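 active = EGFP signal decrease of at least 30% at 10 µM or well 3 SD below plate mean, unless failing retest; inactive = the rest, including hits failing retest or dose response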
Dynein confirm – dynein cargo transport inhibition, confirmation. AID 463116. calls only at 20 µM. shares compounds with Dynein transport. hit rate 69% among 1,000. 3617.4 GR-EGFP nuclear translocation imaging, dexamethasone-induced;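 active = inhibition of receptor movement into the nucleus at or above a set limit in both runs, with normal cell brightness and cell count; inconclusive = limit reached in only one run, brightness and count normal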;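 note: dexamethasone at 1 µM final in well for 30 min; nuclear minus cytoplasmic GR-EGFP mean intensity difference in channel 2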
The depositor's hits bear a star; i = inactive; ? = inconclusive; . = no result given; + = active, no number.

SMILES	p47phox inh	Dynein transport	RAM network inh	pCIP destab	Dynein confirm
COC(=O)C(=C/C(C)=C/c1cccs1)C(=O)OC	-7.4	-4.03*	-0.4	0.8	?
N#C/C(C(=O)c1ccccc1)=C1/SC=C(N)N1c1ccccc1	-74.0	-4.36	0.8	-44.8	i
COCCOC(=O)/C(=C\c1cc(C(C)(C)C)c(O)c(C(C)(C)C)c1)C(C)=O	-11.8	-5.34*	.	-7.7	+
CC(C)(C)C(=O)NNC(=O)c1cnccn1	5.1	0.238	.	-5.3	.
CNC(=O)c1nnsc1S(=O)(=O)c1ccc(Cl)cc1	2.2	-4.01*	-0.1	-7.6	+
CCOC(=O)c1cc(C#N)c(N2CCN(C(=O)c3cccc(C(F)(F)F)c3)CC2)nc1C(F)(F)F	-14.5	-0.719	.	-12.3	.
Cc1cccc(COCC(Cc2ccccc2)N2CCN(C(=O)c3cccc(C)c3)CCC2=O)c1 (stereo not drawn)	-11.6	-0.0401	3.6	0.8	.
CCn1c(SCC(=O)N2CCOCC2)nc2oc3c(Cl)cc(Cl)cc3c(=O)c2c1=O	-24.6	-3.51*	4.0	-15.3	+
O=C(CC1Sc2ncnn2C1=O)Nc1ccc(Cl)cc1 (stereo not drawn)	-2.2	-3.61*	2.0	-5.2	i
Cc1ccc(C(=O)/C=C/c2ccccc2[N+](=O)[O-])cc1	-11.4	-4.67*	0.1	17.5	+
O=C(c1nnsc1S(=O)(=O)c1ccc(Cl)cc1)N1CCOCC1	-3.4	-6*	0.5	-4.6	+
COc1ccc(C(=O)Nc2ccc(Cl)c(S(=O)(=O)Nc3ccccc3OC)c2)cc1	-14.7	1.83	4.1	-15.8	.
CC(C)(C)c1cc(CCC(=O)NN)cc(C(C)(C)C)c1O	-8.3	-0.956	-1.0	-4.0	.
CN1C(=O)C(O)(CC(=O)/C=C\c2ccc3c(c2)OCO3)c2ccccc21 (stereo not drawn)	2.3	-4.55*	0.9	-9.7	+
O=C(OCCN1C(=O)c2cccc3c(N4CCOCC4)ccc(c23)C1=O)c1cccc(Cl)c1	-78.6	-3.8	7.8	-27.9	?
CC(C)c1ccc(CN2CC(C(=O)Nc3ccccc3)CC2=O)cc1 (stereo not drawn)	5.7	2.35	2.4	-14.7	.
CCC(=O)c1ccc(OCC(=O)Nc2ccccc2N2CCCCC2)cc1	.	.	.	5.8	.
O=C(OCCN1C(=O)c2cccc3c(N4CCOCC4)ccc(c23)C1=O)c1ccc(Cl)cc1Cl	-91.2	-10.7	5.4	-17.5	+
CNc1cc(N2CCN(S(=O)(=O)N(C)C)CC2)ccc1[N+](=O)[O-]	-7.1	-0.715	0.1	-2.9	.
COc1ccc(C(=O)Cn2c(C)nc([N+](=O)[O-])c2Br)cc1	-31.8	-5.76*	.	-6.2	+
COc1ccc(C(C)NCCC(c2ccc(OC(C)C)cc2)c2ccccc2OC)cc1 (stereo not drawn)	.	.	.	1.8	.
Cc1ccc(S(=O)(=O)NC(Cc2ccccc2)C(=O)NN)cc1 (stereo not drawn)	.	.	.	1.2	.
O=C(Nc1ccccc1)c1nnsc1S(=O)c1ccc(Cl)cc1 (stereo not drawn)	-4.1	-3.53*	0.3	4.9	+
CCCn1nc(-c2ccccc2)c2nc3ccccc3nc21	-0.9	-4.51	9.6*	-48.7	i
O=c1[nH]c(C2CCN(S(=O)(=O)Cc3ccccc3)CC2)nc2c1nnn2Cc1cccc(Cl)c1	.	.	.	-11.8	.
SMILES	p47phox inh	Dynein transport	RAM network inh	pCIP destab	Dynein confirm
CC[C@H](C)[C@H](NC(=O)c1ccccc1)C(=O)NC(CC(=O)O)c1ccc(F)cc1 (stereo partly drawn)	.	.	.	0.7	.
CC1CC(C)(C)Nc2ccc(N=O)cc21 (stereo not drawn)	0.2	-3.98*	2.3	-2.5	+
COc1ccc(N(C(=O)CCl)C(C(=O)NCCc2ccccc2)c2cccs2)cc1Cl (stereo not drawn)	-13.4	-4.76*	1.4	7.5	+
Cc1ccc(CNC(=O)c2cc3c(s2)CN(Cc2ccccc2)C3)cc1	-5.0	-0.217	1.0	2.0	.
COc1ccc2cc(-c3ccccc3)c(=O)oc2c1	.	.	.	-1.3	.
Cn1cc([N+](=O)[O-])c(C(=O)Nc2nc(-c3ccc(Cl)cc3)cs2)n1	-26.4	-3.92*	4.5	-8.8	+
O=C(c1ccccc1)c1cc(Cl)ccc1N1C(=O)C=CC1=O	-0.3	-4.47*	-0.9	-13.8	+
COC(=O)c1cnc(SCC(=O)c2ccccc2)n1C	.	.	.	8.5	.
N#CC(C#N)=C1C=C2C=C(N3CCCCCC3)CCC2CC1 (stereo not drawn)	-255.3	-3.68*	3.2	-374.9	+
Cc1cnc(NC(=O)c2nn(C)cc2[N+](=O)[O-])s1	4.0	-3.56*	1.3	-11.6	+
Cn1ccc(-c2ccccc2)n1	-0.5	-0.608	0.5	9.9	.
CN(Cc1ccc(Cl)cc1)C(=O)CCl	-0.3	-6.22*	1.4	3.0	+
O=[N+]([O-])c1ccc(S(=O)(=O)CC(CN2CCCCC2)N2CCCCC2)cc1 (stereo not drawn)	-7.3	-4.06	-1.1	-5.0	+
CCC1CN(C(=O)NCc2ccc(C)cc2)c2cc(Cl)ccc2O1 (stereo not drawn)	.	.	.	-7.6	.
CS(=O)(=O)c1sc(C#N)c2c1C(=O)CC(c1ccccc1)C2 (stereo not drawn)	-8.1	-3.78*	.	-3.3	?
Cc1ccc(S(=O)(=O)N(CC(=O)Nc2cccc(N(C)S(C)(=O)=O)c2)c2ccc(Cl)c(Cl)c2)cc1	-15.2	-0.456	5.9	0.5	.
CC1CCc2cc(F)ccc2N1C(=O)CCl (stereo not drawn)	-6.2	-5.43*	1.8	14.2	+
Nc1cccc2c1C(=O)N(C(=O)/C=C/c1ccc(F)cc1)C2=O	-25.6	-4.67*	4.6	0.8	+
COc1cccc2cc(-c3nc(-c4cccs4)cs3)c(=O)oc12	-35.1	-0.0629	4.1	-4.1	.
COc1cc(CC(=O)N/N=C/c2ccc([N+](=O)[O-])cc2)c([N+](=O)[O-])cc1OC	-9.2	-0.871	2.8	-1.6	.
Cn1nc(-c2ccccc2)c(C(O)c2ccc(Cl)cc2)c1Cl (stereo not drawn)	-2.7	.	2.9	-2.6	.
Cc1cc([N+](=O)[O-])nn1CC(=O)NCc1ccc(Cl)cc1	.	.	.	-10.8	.
O=S(=O)(c1ccc(N2CCOCC2)c(Cl)c1)N1CCOCC1	.	.	.	1.0	.
O=C(NCc1cccnc1)C12CC3CC(CC(Cl)(C3)C1)C2	.	.	.	-6.9	.
C/C(=N\NC(=O)c1ccco1)c1ccc(NC(=O)C(F)(F)F)cc1	.	.	.	1.1	.
SMILES	p47phox inh	Dynein transport	RAM network inh	pCIP destab	Dynein confirm
Cc1ccc(S(=O)(=O)/N=C(\Sc2ccccc2)c2ccccc2)cc1	-4.4	-3.52*	0.9	3.7	+
COc1cccc(N(C(=O)CCl)C(C(=O)NCCc2ccccc2)c2cccs2)c1 (stereo not drawn)	-12.0	-5.46*	9.2*	0.6	+
Cc1ccc(-n2c(O)c(C=Nc3ccccc3-c3n[nH]c(=S)[nH]c3=O)c3ccccc3c2=O)cc1C	-19.5	0.424	7.3	-14.2	.
CC(C)N1C(=O)/C(=C\c2nc3ccccc3c(=O)n2-c2ccccc2)c2ccccc21	0.2	-5.04*	5.2	1.5	+
O=[N+]([O-])c1ccc(C2=NN(c3ccccc3)C(c3ccco3)C2)cc1 (stereo not drawn)	27.9	-8.19	.	-595.3	i
Cc1ccc(C(=O)CSc2nnc(-c3c[nH]c4ccccc34)o2)cc1	-11.6	-0.532	3.0	-14.2	.
